NR2E3 ag-1: inhibitors of NR2E3-RetCOR corepressor binding, primary screen, NR2E3 agonist project, biochemical, TR-FRET, GST-NR2E3, biotin-RetCOR; Photoreceptor-specific nuclear receptor (Homo sapiens), Q9Y5X4; 1536-well; inhibition of corepressor binding, % at 4.78 µM; 320,000 tested, 0.12% active;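 active = percent inhibition above the cutoff of mean plus 3 SD of all tested compounds, set per screening campaign, cut at about 20% in these data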;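 note: 0% = DMSO wells and 100% = biotin wells as full block of FRET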
Target sequence (Q9Y5X4 whole entry, looked up): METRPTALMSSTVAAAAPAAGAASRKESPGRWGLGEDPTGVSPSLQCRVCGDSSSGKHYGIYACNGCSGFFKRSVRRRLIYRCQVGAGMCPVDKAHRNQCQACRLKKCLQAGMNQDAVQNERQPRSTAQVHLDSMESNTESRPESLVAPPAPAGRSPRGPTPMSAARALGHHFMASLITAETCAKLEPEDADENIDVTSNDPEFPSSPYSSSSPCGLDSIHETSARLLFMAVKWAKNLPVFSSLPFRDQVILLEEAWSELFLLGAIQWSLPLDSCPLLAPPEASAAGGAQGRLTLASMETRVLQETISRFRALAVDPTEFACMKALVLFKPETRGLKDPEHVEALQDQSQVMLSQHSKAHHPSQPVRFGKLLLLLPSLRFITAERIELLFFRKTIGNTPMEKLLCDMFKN
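Assay system: NR2E3–RetCOR corepressor complex. Quantity: 1.35 nM GST-NR2E3. Buffer or medium: pH 7.5 Tris-based buffer. Reagent: biotinylated RetCOR corepressor at 7 nM final. Schedule: 5 h at 4 °C. Detection: TR-FRET, emission read at 617 and 671 nm. Replicates: one well per compound, singlicate testing.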
MC4R antag cAMP: MC4R antagonists of cAMP signaling, primary screen, cell-based, TR-FRET, antagonist arm of biased-ligand search; inhibition, % at 6.5 µM; MC4R-expressing cells, MTII-stimulated cAMP, LANCE TR-FRET; Melanocortin receptor 4 (Homo sapiens), P32245; 360,000 tested, 0.48% active; AID 540295, 2011;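 active = inhibition above its plate's cutoff, the mean of tested wells on that plate plus 3 SD, cut at about 29% in these data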;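 note: 0% = Melanotan II alone and 100% = Melanotan II plus saturating MCL0020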
Target sequence (P32245 whole entry, looked up): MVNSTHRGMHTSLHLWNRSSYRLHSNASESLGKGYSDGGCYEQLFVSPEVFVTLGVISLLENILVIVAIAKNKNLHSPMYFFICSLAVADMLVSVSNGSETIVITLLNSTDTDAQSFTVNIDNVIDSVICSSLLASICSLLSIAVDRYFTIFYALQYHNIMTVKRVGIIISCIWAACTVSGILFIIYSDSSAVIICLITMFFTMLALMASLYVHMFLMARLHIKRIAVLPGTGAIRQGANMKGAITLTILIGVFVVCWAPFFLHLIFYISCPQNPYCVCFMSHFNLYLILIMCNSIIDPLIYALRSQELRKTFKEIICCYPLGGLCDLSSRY
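System – human MC4R-expressing U2OS cells · Also added – Melanotan II · Dosing – one concentration, 6.5 µM nominal · Timing – 30-min compound, 1-h challenge, 1-h detection, room temperature · Measured by – Eu-cAMP/anti-cAMP TR-FRET, emission 671 nm · Replicates – singlicate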
Rev-erbA mod: modulators of Rev-erb alpha DNA binding, primary screen, biochemical, FITC-DNA, fluorescence polarization, uHTS. Nuclear receptor subfamily 1 group D member 1 (Homo sapiens), P20393. Rev-erbα–FITC-DNA binding, 90 min. activity, % at 10 µM. 370,000 tested, 0.79% active;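 active = activity above about 14%, limit read from the data; passing the limit was not always enough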;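 note: 0% = DMSO wells with 35 nM protein and 100% = DMSO wells with 750 nM protein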
NR2E3 ag-2: NR2E3 agonists in two-hybrid cells, primary screen, cell-based, luminescence, CHO-S, Gal4-NCOR/VP16-NR2E3; luciferase; inhibition of corepressor binding, % at 3.98 µM; 360,000 tested, 0.35% active;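 active = inhibition above the mean of all tested compounds plus 3 SD, cut at about 70% in these data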;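 note: 0% = DMSO with NR2E3 transfected cells and 100% = cells lacking NR2E3 construct; higher means lower luciferase signal from less NR2E3 corepressor binding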
MC4R barr agon: MC4R agonists recruiting beta-arrestin, primary screen, cell-based, luminescence, agonist arm of biased-ligand search; activation, % at 8.9 µM; U2OS MC4R beta-arrestin complementation; percent of melanotan II response, DMSO zero; 360,000 tested, 0.98% active;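 active = activation above a per-plate cutoff, the mean activation of sample wells on that plate plus 3 SD, cut at about 8% in these data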
PG9 binder: binders of HIV-1 gp120 antibody PG9, primary screen, biochemical, TR-FRET | HIV-1 gp120 / PG9 antibody interaction | TR-FRET gp120-PG9 antibody binding | inhibition, % at 6.7 µM | 360,000 tested, 0.43% active; in the data active = inhibition above about 8.5%
Rev-erbA confirm: modulators of Rev-erb alpha DNA binding, confirmation, biochemical, FITC-DNA, fluorescence polarization, single point; shares compounds with Rev-erbA mod; 90 min; activation, % at 25 µM; 3,000 tested, 61% active; AID 1259319, 2017;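 active = activation at or above a set limit, or at least 3 SD above the negative control mean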;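 note: 0% = 35 nM protein with DMSO and 100% = 750 nM protein high control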
RORg DNA counter: modulation of RORgamma DNA binding, dose response, counter-screen for Rev-erb alpha modulator project, biochemical, fluorescence polarization, FITC-DNA | shares compounds with Rev-erbA mod | purified RORgamma protein-FITC-DNA binding | IC50, µM | 910 tested, 8% active;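 active = Compounds whose fitted half-maximal concentration for disrupting protein-DNA binding is below 10 micromolar; the record names Rev-erb in its text, so the target is in doubt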
Numbers without * were called inactive; i = inactive; . = not tested or not shown. A selection: hits, their analogues and other compounds. The true share with any hit is near 2.7%.

SMILES | NR2E3 ag-1 | MC4R antag cAMP | Rev-erbA mod | NR2E3 ag-2 | MC4R barr agon | PG9 binder | Rev-erbA confirm | others
CC(=O)c1cc2c(cc1N/C(=N/S(=O)(=O)c1ccccc1)c1ccc(Cl)cc1)OCO2 | -0.1 | -3.5 | 89.8* | -1.4 | -0.9 | -4.0 | 47.8* | RORg DNA counter=>40
COc1cc(N(C(C)=O)c2ccc(O)cc2)c2ncccc2c1 | . | 6.6 | -0.2 | -12.4 | -1.5 | 0.2 | .
Cc1nc(Nc2ccc3c(c2)OCO3)c2oc3ccccc3c2n1 | -0.4 | -1.8 | -2.4 | -15.2 | -1.3 | -0.9 | .
O=C(Nc1ccc(-c2nc3ccccc3s2)c(O)c1)C1=COCCO1 | -2.4 | 6.6 | 86.7* | -57.2 | 2.5 | -1.8 | 12.3
CCOc1ccc2nc(N/C(N)=N/C(=S)Nc3cccc(OC)c3)nc(C)c2c1 | -0.7 | 9.2 | 32.5* | -3.2 | -1.4 | -0.2 | 3.5
COc1ccc(-c2cc(NC=O)c3ncc(-c4ccc(OC)c(OC)c4)n3c2)c(OC)c1 | . | -63.9 | 0.8 | 7.0 | 4.2 | -0.7 | .
COc1ccc(C(=O)Cc2cc3ccccc3oc2=O)cc1 | -1.5 | 7.2 | 2.5 | -80.6 | -0.3 | -2.1 | .
COc1ccc(C(=O)Nc2ccccc2C(=O)Nc2ccccc2)cc1 | . | 4.3 | 67.6* | -64.8 | -2.3 | -0.6 | 45.4* | RORg DNA counter=>40
O=C(COC(=O)c1cccc([N+](=O)[O-])c1)Nc1ncc(Br)s1 | . | 12.1 | -1.4 | 1.0 | -0.1 | -0.8 | .
O=C(O)CN(CCN(CC(=O)O)CC(=O)O)CC(=O)O | . | . | 49.7* | . | . | . | 2.9
CNC(=O)c1ccc(-c2ccc(F)cc2)s1 | 0.2 | 3.5 | 2.8 | -40.6 | 0.4 | -2.5 | .
O=C(CN1CCN(S(=O)(=O)c2ccc(F)cc2)CC1)NCc1cccs1 | -0.2 | 4.0 | -3.6 | 16.9 | -1.9 | 1.3 | .
O=c1[nH]c(CSc2ncnc3sc(-c4ccccc4)cc23)nc2ccccc12 | 0.0 | 6.7 | 38.7* | -2.8 | 0.1 | -1.3 | 3.9
CS(=O)(=O)c1ccc(CNC(=O)[C@]2(C(F)(F)F)C[C@H](CCc3ccccc3)CCCO2)cc1 | 1.3 | 11.7 | -1.5 | -9.0 | 2.4 | 0.5 | .
COC(=O)c1c(C(=O)OC)c(-c2ccc(C)cc2)n2c1CCC2 | 1.0 | 18.5 | -0.8 | -5.9 | -2.0 | -1.9 | .
COc1ccc(N2CCN(S(=O)(=O)c3cc(-c4cc(C)no4)ccc3C(C)C)CC2)cc1 | 2.4 | -6.3 | 7.2 | -24.2 | -1.2 | -0.8 | .
COC(=O)c1sc2nc(SCc3ccccc3C)n(N)c(=O)c2c1C | 2.5 | 8.5 | 107.4* | -10.6 | -2.4 | -0.9 | 12.2
COc1ccc2[nH]c3c(=O)n(Cc4ccc(C(=O)N5CCC(C(N)=O)CC5)cc4)c(=S)[nH]c3c2c1 | -3.7 | 9.2 | 1.6 | -18.6 | -5.0 | -3.4 | .
C=CCn1c(SCCNC(C)=O)nc2cc(-c3ccccc3)sc2c1=O | 2.1 | 13.7 | 48.8* | 10.1 | 1.2 | 0.7 | 53.6* | RORg DNA counter=>40
O=C(Nc1ccc2c(c1)COC2=O)c1ccc(Cl)c(Cl)c1 | -5.8 | 8.3 | 47.9* | -35.2 | 0.5 | 6.7 | 27.2*
O=C(Nc1ccc(S(=O)(=O)N2CCCC2)cc1)c1cnccn1 | -0.1 | 15.6 | -9.9 | -9.0 | 0.0 | -1.8 | .
Cc1cc(C)n2nc(-c3ccc(Cl)cc3)cc2n1 | -0.1 | -5.3 | 64.6* | -102.0 | -0.1 | -0.8 | 51.8* | RORg DNA counter=>40
Cc1cn2c(N)c(C=C3C=C(Cl)C(=O)C(Cl)=C3)c(=O)nc2s1 | . | -1.5 | 26.3* | -9.0 | -0.8 | 0.8 | 11.6
CCN(CC)c1ccc(C(=O)OCc2cc(=O)oc3cc(O)ccc23)cc1 | 4.4 | 0.1 | 33.3* | 9.4 | 7.8 | 2.7 | 17.5*
COCCn1c(=NC(=O)c2ccc(S(=O)(=O)N3CCc4ccccc4C3)cc2)sc2cc(OC)ccc21 | 0.2 | -3.0 | 53.9* | 1.6 | -1.1 | -0.3 | 18.9*
SMILES | NR2E3 ag-1 | MC4R antag cAMP | Rev-erbA mod | NR2E3 ag-2 | MC4R barr agon | PG9 binder | Rev-erbA confirm | others
COc1cc(/C=C(\C#N)c2nc3ccccc3o2)ccc1O | -1.1 | -1.5 | 42.7* | 29.9 | -3.1 | -7.3 | 59.7* | RORg DNA counter=>40
O=C(Nc1nc(-c2ccccc2)c(C(=O)c2ccccc2)s1)c1ccc(S(=O)(=O)N2CCCCC2)cc1 | 2.2 | 3.9 | 23.0* | 0.8 | -2.3 | -0.3 | 84.9* | RORg DNA counter=i
CCC(C)(C)NC(=O)C(c1cccnc1)N(CCOC)C(=O)Cn1nnc2ccccc21 (centres undefined) | . | -2.3 | 2.6 | -9.0 | -0.6 | 0.9 | .
CC(=O)c1ccc(NC(=O)c2cccc(S(=O)(=O)N3CCN(C)CC3)c2)cc1 | 3.0 | 3.4 | 0.0 | -30.2 | 1.0 | -1.6 | .
CCCCOc1ccc(C)cc1CN(CCO)CCO | 2.4 | 0.8 | -1.6 | -8.9 | -0.1 | -1.7 | .
COc1ccccc1NC(=O)CSc1nc(N)c(C#N)cc1C#N | -1.3 | -2.4 | 73.2* | -13.7 | -3.6 | -1.0 | 65.0* | RORg DNA counter=>40
O=C(Cc1sc(-c2ccccc2)nc1-c1ccccc1)Nc1ccc(Cl)cc1 | -3.7 | 6.6 | 25.3* | 0.7 | 6.6 | -0.4 | 33.2* | RORg DNA counter=>40
COc1ccc(Cn2c(=S)[nH]c3cc(OC)c(OC)cc3c2=O)cc1 | 0.6 | 5.7 | 7.2 | 2.9 | 0.5 | -0.8 | .
CCCN(CCC)S(=O)(=O)c1ccc(C(=O)Nc2nc(-c3ccccc3)c(C(=O)OCC)s2)cc1 | -1.8 | 5.7 | 33.3* | -21.6 | -1.9 | -0.2 | 12.3
COc1cc(/C=C/C(=O)OCC(=O)c2ccc(S(=O)(=O)N3CCCCC3)cc2)cc(OC)c1OC | . | 5.5 | 18.0* | -12.5 | 1.6 | -0.7 | 5.4
CCOC(=O)c1ccc(Nc2cc(C)nc(-c3ccccc3O)n2)cc1 | 2.3 | 0.8 | 38.0* | -6.6 | 1.0 | -2.3 | 3.0
FC(F)(F)c1cc(CNC2CCC23CCC(c2ccccc2)CC3)ccc1Cl (centres undefined) | . | . | -3.7 | . | . | . | .
CCOC(=O)CSc1nc2cccnc2n1-c1ccc(F)cc1 | 0.8 | 4.9 | 4.5 | -3.5 | 0.6 | -3.1 | .
